Structures are written as SMILES. Values after ≈ are worked out from the molar mass of the structure shown. Some results are limits rather than exact numbers.

For one series, the target named is T1, Bifunctional epoxide hydrolase 2 (Homo sapiens, UniProt P34913).
T1 sequence (P34913 whole entry): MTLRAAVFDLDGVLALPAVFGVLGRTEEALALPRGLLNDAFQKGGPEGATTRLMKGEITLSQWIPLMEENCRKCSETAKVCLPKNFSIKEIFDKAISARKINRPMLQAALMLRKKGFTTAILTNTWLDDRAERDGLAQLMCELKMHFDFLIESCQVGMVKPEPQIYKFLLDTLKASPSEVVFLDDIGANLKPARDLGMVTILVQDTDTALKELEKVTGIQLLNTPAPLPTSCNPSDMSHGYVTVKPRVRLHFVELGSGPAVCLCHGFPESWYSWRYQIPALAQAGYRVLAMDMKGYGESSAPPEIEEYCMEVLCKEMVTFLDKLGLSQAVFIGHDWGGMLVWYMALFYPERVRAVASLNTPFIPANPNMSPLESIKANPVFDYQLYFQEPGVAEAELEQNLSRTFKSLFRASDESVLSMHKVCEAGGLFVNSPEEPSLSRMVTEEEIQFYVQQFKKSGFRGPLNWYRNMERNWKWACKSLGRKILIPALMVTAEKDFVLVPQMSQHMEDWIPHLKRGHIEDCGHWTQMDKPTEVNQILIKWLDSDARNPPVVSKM
The series is described as follows: Inhibition of recombinant human sEH expressed in baculovirus infected insect Sf9 cells using CMNPC as substrate assessed as 6-methoxy-2-naphthadehyde level after 10 mins by fluorescence assay. In outline: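 Recombinant human sEH (6xHis-tagged, expressed in Sf9 cells, tag removed with TEV protease, purified by metal affinity then anion exchange; 1 nM) preincubated with compound in DMSO for 10 min in 25 mM Bis–Tris/HCl pH 7.0 at 30 °C. CMNPC substrate added (5 µM). 6-Methoxy-2-naphthaldehyde read at ex 330/em 465 nm over 10 min. IC50 by regression of ≥5 points; mean of three runs.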
One may read the IC50 as the concentration that gives 50% inhibition. Take `CC(C)OP(=O)(OC(C)C)C(Nc1ccc(CNC(=O)NC23CC4CC(CC(C4)C2)C3)cc1)C(C)(C)C` (stereo not given): the half-inhibitory concentration (IC50) was 1.7 nM. As to `CCCCOP(=O)(OCCCC)C(Nc1ccc(CNC(=O)C23CC4CC(CC(C4)C2)C3)cc1)C(C)(C)C` (stereo not given), the half-maximal inhibitory concentration (IC50) turned out to be 26 nM. On the same count and under the same terms, to `CC(C)OP(=O)(OC(C)C)C(Nc1ccc(CNC(=O)C23CC4CC(CC(C4)C2)C3)cc1)C(C)(C)C` (stereo not given) belongs 6.7 nM; to `CCOP(=O)(OCC)C(Nc1ccc(CNC(=O)C2CCCCC2)cc1)C(C)(C)C` (stereo not given), 23 nM; to `CCOP(=O)(OCC)C(Nc1ccc(CNC(=O)C23CC4CC(CC(C4)C2)C3)cc1)c1ccc2ccccc2c1` (stereo not given), 186 nM. Take `CC(C)(C)C(Nc1ccc(CNC(=O)NC23CC4CC(CC(C4)C2)C3)cc1)P(=O)(OCc1ccccc1)OCc1ccccc1` (stereo not given): the 50% inhibitory concentration (IC50) came out at 2.6 nM. Consider `CC(C)(C)C(Nc1ccc(CNC(=O)NC23CC4CC(CC(C4)C2)C3)cc1)P(=O)(OCC(F)(F)F)OCC(F)(F)F` (stereo not given), for which the IC50 amounted to 3.8 nM.

With `CCOP(=O)(OCC)C(Nc1ccc(CCNC(=O)C23CC4CC(CC(C4)C2)C3)cc1)C(C)(C)C` (stereo not given), the half-inhibitory concentration (IC50) amounted to 8.2 nM. Regarding `CCOP(=O)(OCC)C(Nc1ccc(CNC(=O)C23CC4CC(CC(C4)C2)C3)cc1)C(=O)c1ccccc1` (stereo not given), the half-maximal inhibitory concentration (IC50) was 69 nM. For the compound `CCOP(=O)(OCC)C(Nc1ccc(CNC(=O)C23CC4CC(CC(C4)C2)C3)cc1)c1ccc(C(C)(C)C)cc1` (stereo not given), the half-inhibitory concentration (IC50) came to 192 nM. For the compound `CCOP(=O)(OCC)C(Nc1ccc(CNC(=O)C2CCc3ccccc3C2)cc1)C(C)(C)C` (stereo not given), the concentration for half-maximal inhibition (IC50) worked out at 3 nM. Same read-out and setting: the figure for `CCOP(=O)(OCC)C(Nc1ccc(CNC(=O)C23CC4CC(CC(C4)C2)C3)cc1)c1ccc(OC)cc1` (stereo not given) is 199 nM; for `CCOP(=O)(OCC)C(CC(C)(C)C)Nc1ccc(CNC(=O)C23CC4CC(CC(C4)C2)C3)cc1` (stereo not given) it is 41 nM; for `CCOP(=O)(OCC)C(Nc1ccc(CNC(=O)C23CC4CC(CC(C4)C2)C3)cc1)C1CC1` (stereo not given) it is 21 nM. Still for that read-out and setting: to `CCOP(=O)(OCC)C(Nc1ccc(CNC(=O)C23CC4CC(CC(C4)C2)C3)cc1)c1ccccc1` (stereo not given) belongs 45 nM; to `CCOP(=O)(OCC)C(Nc1ccc(CNC(=O)C23CC4CC(CC(C4)C2)C3)cc1)c1ccc(C)cc1` (stereo not given), 130 nM.

Turning to `CCOP(=O)(OCC)C(Nc1ccc(CNC(=O)C23CC4CC(CC(C4)C2)C3)cc1)c1ccncc1` (stereo not given), the IC50 is 185 nM. Turning to `CCOP(=O)(OCC)C(Nc1ccc(CNC(=O)Cc2ccc3ccccc3c2)cc1)C(C)(C)C` (stereo not given), the IC50 is 3.4 nM. Still for that read-out and setting: the figure for `CCOP(=O)(OCC)C(Nc1ccc(COC(=O)C23CC4CC(CC(C4)C2)C3)cc1)C(C)(C)C` (stereo not given) is over 1000 nM; for `CCOP(=O)(OCC)C(Nc1ccc(CNC(=O)CC23CC4CC(CC(C4)C2)C3)cc1)C(C)(C)C` (stereo not given) it is 1.9 nM; for `CC(C)COP(=O)(OCC(C)C)C(Nc1ccc(CNC(=O)C23CC4CC(CC(C4)C2)C3)cc1)C(C)(C)C` (stereo not given) it is 16 nM.

On to `CCOP(=O)(OCC)C(Nc1ccc(CNC(=O)C23CC4CC(CC(C4)C2)C3)cc1)c1ccc(C#N)cc1` (stereo not given), for which the IC50 was 108 nM. As to `CC(C)(C)C(Nc1ccc(CNC(=O)C23CC4CC(CC(C4)C2)C3)cc1)P(=O)(OCC(F)(F)F)OCC(F)(F)F` (stereo not given), the IC50 came out at 30 nM. For the compound `CCOP(=O)(OCC)C(Nc1ccc(CNC(=O)C23CC4CC(CC(C4)C2)C3)cc1)c1ccc(C(=O)OC)cc1` (stereo not given), the IC50 stood at 230 nM. In the case of `CCCC(Nc1ccc(CNC(=O)C23CC4CC(CC(C4)C2)C3)cc1)P(=O)(OCC)OCC` (stereo not given), the IC50 was determined as 58 nM. Take `CC(C)(C)C(Nc1ccc(CNC(=O)C23CC4CC(CC(C4)C2)C3)cc1)P(=O)(OCc1ccccc1)OCc1ccccc1` (stereo not given): the concentration for half-maximal inhibition (IC50) is 42 nM. For the compound `CCOP(=O)(OCC)C(Nc1ccc(CNC(=O)NC23CC4CC(CC(C4)C2)C3)cc1)C(C)(C)C` (stereo not given), the IC50 was found to be 0.96 nM. On the same count and under the same terms, the figure for `CCOP(=O)(OCC)C(Nc1ccc(CNC(=O)c2ccc(OC(F)(F)F)cc2)cc1)C(C)(C)C` (stereo not given) is 24 nM; for `CCOP(=O)(OCC)C(Nc1ccc(CNC(=O)C23CC4CC(CC(C4)C2)C3)cc1)c1ccc(F)cc1` (stereo not given) it is 120 nM; for `CCOP(=O)(OCC)C(Nc1ccc(CNC(=O)c2ccc3cc(O)ccc3c2)cc1)C(C)(C)C` (stereo not given) it is 17 nM. `CCOP(=O)(OCC)C(Nc1ccc(CNC(=O)C23CC4CC(CC(C4)C2)C3)cc1)C(C)(C)C` (stereo not given): the IC50 was found to be 5.1 nM. `CCOP(=O)(OCC)C(Nc1ccc(CNC(=O)C23CC4CC(CC(C4)C2)C3)cc1)C1CCCCC1` (stereo not given): the IC50 amounted to 46 nM. `CCOP(=O)(OCC)C(Nc1ccc(NC(=O)C23CC4CC(CC(C4)C2)C3)cc1)C(C)(C)C` (stereo not given): the IC50 is 37 nM. Regarding `CC(C)COP(=O)(OCC(C)C)C(Nc1ccc(CNC(=O)NC23CC4CC(CC(C4)C2)C3)cc1)C(C)(C)C` (stereo not given), the IC50 came to 1.8 nM.

Regarding `CCOP(=O)(OCC)C(Nc1ccc(CCC(=O)NC23CC4CC(CC(C4)C2)C3)cc1)C(C)(C)C` (stereo not given), the IC50 is 43 nM. As for `CCCCOP(=O)(OCCCC)C(Nc1ccc(CNC(=O)NC23CC4CC(CC(C4)C2)C3)cc1)C(C)(C)C` (stereo not given), the IC50 came to 3 nM.

System in the next series: not listed separately
Kind of series: Aqueous solubility of the compound in sodium phosphate buffer at pH 7.4 at 25 +/- 1.5 degC by light scattering method. The class given is physicochemical. In outline:
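Compound stock in DMSO added at varied concentrations to 0.1 M sodium phosphate pH 7.4, final DMSO:buffer 5:95 (v/v). Turbidity read as OD at 650 nm at 25 ± 1.5 °C. Signal-to-noise ≥2 counted as insoluble. Mean of three separate measurements.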
In general, kinetic solubility refers to solubility judged after dilution from a stock solution rather than from solid. As to `CCOP(=O)(OCC)C(Nc1ccc(CNC(=O)Cc2ccc3ccccc3c2)cc1)C(C)(C)C` (stereo not given), the kinetic solubility came to 78 µM (≈ 38.7 µg/mL). For the compound `CCOP(=O)(OCC)C(Nc1ccc(CNC(=O)CC23CC4CC(CC(C4)C2)C3)cc1)C(C)(C)C` (stereo not given), the solubility (kinetic) worked out at 62 µM (≈ 31.3 µg/mL). In turn, `CCOP(=O)(OCC)C(Nc1ccc(CNC(=O)NC23CC4CC(CC(C4)C2)C3)cc1)C(C)(C)C` (stereo not given) showed a solubility (kinetic) of 78 µM (≈ 39.4 µg/mL). With `CCOP(=O)(OCC)C(Nc1ccc(CNC(=O)C23CC4CC(CC(C4)C2)C3)cc1)C(C)(C)C` (stereo not given), the solubility (kinetic) came to 125 µM (≈ 61.3 µg/mL).

(Values after ChEMBL document CHEMBL3627639, “Structure-activity relationships of amide-phosphonate derivatives as inhibitors of the human soluble epoxide hydrolase” (Bioorg Med Chem, 2015).)
